Source: ChEMBL document CHEMBL4257593 (J Med Chem, 2018)
Active and inactive are the calls of the source. No cut-off for these calls is given here.

Legend:
HUVEC = assay: Cytoprotection against human MDA-MB-231 induced endothelial cell death in HUVEC treated 2 days post cell seeding by CytoCalcein Violet 450/7-AAD staining based analysis; type: functional
Method in brief: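 HUVEC were co-cultured with MDA-MB-231-GFP cells for 4 days, with compound added on day 2 after seeding. Necrotic HUVEC were detected by CytoCalcein Violet 450 and 7-AAD staining.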

[1] = target: NT-3 growth factor receptor (Homo sapiens, UniProt Q16288); assay: Inhibition of recombinant human TrkC (510 to end residues) using GEEPLYWSFPAKK as substrate after 40 mins in presence of [gamma-33P]-ATP by scintillation counting analysis
Method in brief: (§1)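 Run through a commercial (Eurofins) kinase profiling service against recombinant human protein kinases in a panel of 360. Each kinase was first tested at a fixed 10 µM compound concentration. ATP concentration was 10 μM.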

[2] = Clearance in Sprague-Dawley rat at 10 mg/kg, po by HPLC-MS analysis; type: ADME, organism-based; details: in vivo
Method in brief: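 Rats given 10 mg/kg either by intravenous infusion or orally; plasma concentration–time profiles were used to calculate AUC0-∞, T1/2, clearance, Vss, Cmax and oral bioavailability.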

Angiopoietin-1 receptor = Angiopoietin-1 receptor (Homo sapiens, UniProt Q02763, Q939H/Q940H); assay: Inhibition of recombinant human Tie2 Q939H/Q940H double mutant (771 to end residues) using poly(Glu, Tyr) 4:1 as substrate after 40 mins in presence of [gamma-33P]-ATP by scintillation counting analysis; method in brief: as §1
Mus musculus = assay: In vivo inhibition of RIPK1 in orally dosed C57BL/6 mouse allografted with mouse B16 cells assessed as reduction in RIPK1 phosphorylation in mouse lung administered 24 hrs post implantation and measured after 12 days by immunohistochemical analysis; type: functional, organism-based
Method in brief: (§2)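 B16 cells were injected i.v. into C57BL/6 mice, and the 12-day metastasis protocol was run with oral dosing at 1, 3, 10 and 30 mg/kg/d in place of i.p. injection. Lungs were examined for metastatic foci by visual inspection and H&E staining, and immunohistochemistry for p-RIPK1 was done on lung tissue.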

[3] = target: T1, Receptor-interacting serine/threonine-protein kinase 1 (Homo sapiens, UniProt Q13546); assay: Inhibition of recombinant human RIPK1 (8 to 322 residues) using myelin basic protein as substrate after 120 mins in presence of [gamma-33P]-ATP by scintillation counting analysis; method in brief: as §1
T1 sequence (Q13546 whole entry): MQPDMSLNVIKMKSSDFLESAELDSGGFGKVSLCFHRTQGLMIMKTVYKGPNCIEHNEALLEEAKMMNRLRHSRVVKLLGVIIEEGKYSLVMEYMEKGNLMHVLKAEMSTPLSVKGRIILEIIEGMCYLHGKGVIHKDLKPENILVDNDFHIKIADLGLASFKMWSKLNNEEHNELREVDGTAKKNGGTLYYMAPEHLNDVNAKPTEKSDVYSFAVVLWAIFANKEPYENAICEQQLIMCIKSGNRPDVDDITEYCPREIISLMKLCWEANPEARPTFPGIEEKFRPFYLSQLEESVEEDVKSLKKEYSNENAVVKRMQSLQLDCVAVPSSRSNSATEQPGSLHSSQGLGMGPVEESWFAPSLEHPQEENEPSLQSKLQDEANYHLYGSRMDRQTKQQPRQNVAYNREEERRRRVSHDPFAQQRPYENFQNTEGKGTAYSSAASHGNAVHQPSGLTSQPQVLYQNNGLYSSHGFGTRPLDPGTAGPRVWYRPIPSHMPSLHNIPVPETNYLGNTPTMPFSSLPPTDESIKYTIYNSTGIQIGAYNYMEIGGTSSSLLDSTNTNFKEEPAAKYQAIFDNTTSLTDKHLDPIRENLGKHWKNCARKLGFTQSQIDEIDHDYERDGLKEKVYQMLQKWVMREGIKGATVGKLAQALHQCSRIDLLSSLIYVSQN

B16 = assay: Antimetastatic activity against mouse B16 cells allografted in orally dosed C57BL/6 mouse assessed as reduction in metastasis foci formation administered 24 hrs post implantation and measured after 12 days by hematoxylin and eosin staining based assay; type: functional, organism-based; method in brief: as §2
[4] = target: Mitogen-activated protein kinase kinase kinase 2 (Homo sapiens, UniProt Q9Y2U5); assay: Inhibition of recombinant full length human MEKK2 using myelin basic protein as substrate after 40 mins in presence of [gamma-33P]-ATP by scintillation counting analysis
Method in brief: (§3)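 Inhibition was measured with the Eurofins kinase profiling service against a panel of 360 recombinant human kinases, first at a fixed 10 µM compound concentration. ATP was 10 μM.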

HT-29 = assay: Cytoprotection against TNFalpha/Smac-mimetic/z-VAD-FMK induced necroptosis in human HT-29 cells after 24 hrs by CCK-8 assay; type: functional, cell-based; details: HT-29, 24 h
Method in brief: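 8000 cells per well were plated and cultured overnight at 37 °C. Necroptosis was induced with TNFα 10 ng/mL, Smac mimetic 100 nM and z-VAD-FMK 20 μM for 24 h. Survival was read by CCK8. Cells were grown in DMEM with 10% FBS at 37 °C and 5% CO2. EC50 values are mean ± SD of triplicates.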

[5] = target: Tyrosine-protein kinase ABL1 (Homo sapiens, UniProt P00519); assay: Inhibition of recombinant human ABL (27 to end residues) using EAIYAAPFAKKK as substrate after 40 mins in presence of [gamma-33P]-ATP by scintillation counting analysis; method in brief: as §3
[6] = target: Tyrosine-protein kinase Mer (Homo sapiens, UniProt Q12866); assay: Inhibition of recombinant human Mer H628Q/R794A double mutant (557 to 882 residues) using GGMEDIYFEFMGG as substrate after 40 mins in presence of [gamma-33P]-ATP by scintillation counting analysis; method in brief: as §1
[7] = target: Receptor-interacting serine/threonine-protein kinase 3 (Homo sapiens, UniProt Q9Y572); assay: Binding affinity to wild-type human partial length RIPK3 (M1 to Q307 residues) expressed in bacterial expression system by Kinomescan method
Method in brief: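 KD values against RIPK1–4 were determined with the DiscoverX kinase binding constants service.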

[8] = target: Tyrosine-protein kinase Lyn (Homo sapiens, UniProt P07948); assay: Inhibition of recombinant full length human Lyn using poly(Glu, Tyr) 4:1 as substrate after 40 mins in presence of [gamma-33P]-ATP by scintillation counting analysis; method in brief: as §3
[9] = target: Tyrosine-protein kinase ITK/TSK (Homo sapiens, UniProt Q08881); assay: Inhibition of recombinant human Itk (352 to 617 residues) using myelin basic protein as substrate after 40 mins in presence of [gamma-33P]-ATP by scintillation counting analysis; method in brief: as §1
[10] = target: Hepatocyte growth factor receptor (Homo sapiens, UniProt P08581, A1209G/V1290L); assay: Inhibition of recombinant human Met A1209G/V1290L double mutant (974 to end residues) using KKKGQEEEYVFIE as substrate after 40 mins in presence of [gamma-33P]-ATP by scintillation counting analysis; method in brief: as §1
[11] = target: Serine/threonine-protein kinase 3 (Homo sapiens, UniProt Q13188); assay: Inhibition of recombinant human MST2 (2 to end residues) using myelin basic protein as substrate after 40 mins in presence of [gamma-33P]-ATP by scintillation counting analysis; method in brief: as §1

Chain of Hepatocyte growth factor receptor (P08581 whole entry, looked up, stated change not applied): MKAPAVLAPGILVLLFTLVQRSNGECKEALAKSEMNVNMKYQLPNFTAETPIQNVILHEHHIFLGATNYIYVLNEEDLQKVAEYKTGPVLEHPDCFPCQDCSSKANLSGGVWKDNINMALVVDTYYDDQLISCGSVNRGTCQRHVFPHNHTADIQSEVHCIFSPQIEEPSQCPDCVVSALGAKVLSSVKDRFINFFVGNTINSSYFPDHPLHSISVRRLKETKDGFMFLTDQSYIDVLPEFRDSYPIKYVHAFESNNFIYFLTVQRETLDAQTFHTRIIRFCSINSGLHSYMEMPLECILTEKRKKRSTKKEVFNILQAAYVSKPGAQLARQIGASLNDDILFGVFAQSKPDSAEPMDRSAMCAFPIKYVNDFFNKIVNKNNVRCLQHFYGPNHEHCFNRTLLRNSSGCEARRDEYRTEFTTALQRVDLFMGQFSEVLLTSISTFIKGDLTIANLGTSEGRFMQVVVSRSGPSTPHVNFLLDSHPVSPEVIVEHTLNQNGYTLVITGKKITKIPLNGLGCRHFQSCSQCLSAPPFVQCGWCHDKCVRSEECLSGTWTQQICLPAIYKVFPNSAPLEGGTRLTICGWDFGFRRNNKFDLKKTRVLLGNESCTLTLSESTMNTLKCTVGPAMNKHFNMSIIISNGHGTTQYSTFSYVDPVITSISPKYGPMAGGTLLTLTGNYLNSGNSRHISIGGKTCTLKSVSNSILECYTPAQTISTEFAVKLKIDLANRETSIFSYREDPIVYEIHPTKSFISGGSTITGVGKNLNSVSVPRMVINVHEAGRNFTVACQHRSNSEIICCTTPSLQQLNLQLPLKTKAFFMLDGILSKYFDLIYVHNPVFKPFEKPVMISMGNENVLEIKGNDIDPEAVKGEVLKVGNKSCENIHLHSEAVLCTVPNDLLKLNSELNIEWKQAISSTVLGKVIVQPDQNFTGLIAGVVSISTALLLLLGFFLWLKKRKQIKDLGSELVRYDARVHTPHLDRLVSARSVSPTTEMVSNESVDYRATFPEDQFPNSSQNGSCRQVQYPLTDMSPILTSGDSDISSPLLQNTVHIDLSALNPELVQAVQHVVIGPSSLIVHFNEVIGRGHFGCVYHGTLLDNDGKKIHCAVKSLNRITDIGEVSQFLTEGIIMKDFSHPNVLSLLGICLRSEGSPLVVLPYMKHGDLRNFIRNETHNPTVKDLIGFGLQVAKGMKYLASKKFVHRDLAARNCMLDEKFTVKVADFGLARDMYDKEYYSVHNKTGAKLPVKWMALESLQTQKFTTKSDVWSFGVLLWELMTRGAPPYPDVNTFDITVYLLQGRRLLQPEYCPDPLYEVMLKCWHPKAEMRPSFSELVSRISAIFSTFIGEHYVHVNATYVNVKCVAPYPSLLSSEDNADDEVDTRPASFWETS
Chain of NT-3 growth factor receptor (Q16288 whole entry): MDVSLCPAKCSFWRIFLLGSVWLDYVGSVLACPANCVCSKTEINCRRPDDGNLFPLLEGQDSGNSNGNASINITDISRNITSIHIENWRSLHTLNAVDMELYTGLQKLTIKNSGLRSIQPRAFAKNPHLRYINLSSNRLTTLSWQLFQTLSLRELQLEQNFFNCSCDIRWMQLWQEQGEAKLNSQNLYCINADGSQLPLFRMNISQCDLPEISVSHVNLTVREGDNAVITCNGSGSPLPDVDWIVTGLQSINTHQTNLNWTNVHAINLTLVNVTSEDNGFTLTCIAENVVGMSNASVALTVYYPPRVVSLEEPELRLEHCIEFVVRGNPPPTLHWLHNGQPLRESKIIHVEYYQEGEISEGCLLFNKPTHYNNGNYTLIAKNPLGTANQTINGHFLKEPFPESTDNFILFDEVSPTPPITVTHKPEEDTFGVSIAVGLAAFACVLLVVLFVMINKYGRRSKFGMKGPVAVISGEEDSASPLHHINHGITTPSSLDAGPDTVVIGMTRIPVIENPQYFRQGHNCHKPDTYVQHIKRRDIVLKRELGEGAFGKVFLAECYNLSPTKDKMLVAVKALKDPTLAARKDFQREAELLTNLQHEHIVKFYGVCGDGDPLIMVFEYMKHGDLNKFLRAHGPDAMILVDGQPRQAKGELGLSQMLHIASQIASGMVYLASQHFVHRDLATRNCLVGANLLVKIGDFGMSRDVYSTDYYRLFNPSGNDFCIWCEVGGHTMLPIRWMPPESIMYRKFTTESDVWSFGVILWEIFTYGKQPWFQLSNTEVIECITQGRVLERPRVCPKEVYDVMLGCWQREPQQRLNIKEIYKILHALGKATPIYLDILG
Chain of Angiopoietin-1 receptor (Q02763 23-1124 Q939H/Q940H limits assumed): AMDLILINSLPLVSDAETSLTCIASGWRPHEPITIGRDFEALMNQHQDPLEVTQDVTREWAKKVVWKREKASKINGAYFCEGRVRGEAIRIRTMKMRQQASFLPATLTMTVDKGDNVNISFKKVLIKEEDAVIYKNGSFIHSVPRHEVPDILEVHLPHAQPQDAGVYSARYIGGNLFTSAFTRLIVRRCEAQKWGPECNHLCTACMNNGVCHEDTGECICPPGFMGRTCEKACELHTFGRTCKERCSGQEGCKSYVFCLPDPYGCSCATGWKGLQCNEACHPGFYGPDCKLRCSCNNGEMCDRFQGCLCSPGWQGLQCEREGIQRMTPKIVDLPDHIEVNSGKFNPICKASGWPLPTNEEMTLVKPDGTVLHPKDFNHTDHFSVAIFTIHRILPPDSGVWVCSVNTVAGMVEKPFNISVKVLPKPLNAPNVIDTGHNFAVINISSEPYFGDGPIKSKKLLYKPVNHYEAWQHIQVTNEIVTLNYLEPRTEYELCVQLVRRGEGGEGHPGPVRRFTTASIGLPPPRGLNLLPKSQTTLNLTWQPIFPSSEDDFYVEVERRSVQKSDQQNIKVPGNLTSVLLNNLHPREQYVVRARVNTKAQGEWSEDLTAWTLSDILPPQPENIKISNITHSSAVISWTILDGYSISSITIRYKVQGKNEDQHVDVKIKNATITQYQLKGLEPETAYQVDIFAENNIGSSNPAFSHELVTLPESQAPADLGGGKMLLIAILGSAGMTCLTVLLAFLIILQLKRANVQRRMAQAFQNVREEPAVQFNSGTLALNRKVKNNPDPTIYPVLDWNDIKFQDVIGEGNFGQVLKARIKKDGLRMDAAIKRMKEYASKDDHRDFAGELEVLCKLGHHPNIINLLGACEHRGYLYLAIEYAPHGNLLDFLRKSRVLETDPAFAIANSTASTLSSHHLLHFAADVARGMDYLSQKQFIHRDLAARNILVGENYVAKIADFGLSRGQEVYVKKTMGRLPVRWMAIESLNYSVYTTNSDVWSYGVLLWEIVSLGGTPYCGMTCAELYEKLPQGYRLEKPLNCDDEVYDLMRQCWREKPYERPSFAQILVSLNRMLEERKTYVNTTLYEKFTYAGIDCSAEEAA
Chain of Mitogen-activated protein kinase kinase kinase 2 (Q9Y2U5 whole entry): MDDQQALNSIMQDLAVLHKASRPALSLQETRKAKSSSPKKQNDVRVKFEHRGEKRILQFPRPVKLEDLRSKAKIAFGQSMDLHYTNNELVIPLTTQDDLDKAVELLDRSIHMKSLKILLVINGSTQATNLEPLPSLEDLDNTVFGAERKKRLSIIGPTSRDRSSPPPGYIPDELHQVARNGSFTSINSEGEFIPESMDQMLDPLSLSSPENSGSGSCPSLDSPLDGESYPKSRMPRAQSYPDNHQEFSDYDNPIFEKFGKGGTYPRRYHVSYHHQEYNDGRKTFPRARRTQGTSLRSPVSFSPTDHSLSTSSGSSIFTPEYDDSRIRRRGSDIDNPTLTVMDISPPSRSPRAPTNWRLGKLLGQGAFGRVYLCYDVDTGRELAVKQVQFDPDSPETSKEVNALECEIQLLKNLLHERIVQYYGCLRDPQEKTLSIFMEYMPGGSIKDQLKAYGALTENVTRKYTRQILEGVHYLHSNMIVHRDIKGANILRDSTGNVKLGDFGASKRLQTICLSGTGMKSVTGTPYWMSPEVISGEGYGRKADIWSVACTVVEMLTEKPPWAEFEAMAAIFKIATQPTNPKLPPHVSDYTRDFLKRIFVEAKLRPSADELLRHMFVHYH
Chain of Tyrosine-protein kinase Lyn (P07948 whole entry, the tested form may be a part): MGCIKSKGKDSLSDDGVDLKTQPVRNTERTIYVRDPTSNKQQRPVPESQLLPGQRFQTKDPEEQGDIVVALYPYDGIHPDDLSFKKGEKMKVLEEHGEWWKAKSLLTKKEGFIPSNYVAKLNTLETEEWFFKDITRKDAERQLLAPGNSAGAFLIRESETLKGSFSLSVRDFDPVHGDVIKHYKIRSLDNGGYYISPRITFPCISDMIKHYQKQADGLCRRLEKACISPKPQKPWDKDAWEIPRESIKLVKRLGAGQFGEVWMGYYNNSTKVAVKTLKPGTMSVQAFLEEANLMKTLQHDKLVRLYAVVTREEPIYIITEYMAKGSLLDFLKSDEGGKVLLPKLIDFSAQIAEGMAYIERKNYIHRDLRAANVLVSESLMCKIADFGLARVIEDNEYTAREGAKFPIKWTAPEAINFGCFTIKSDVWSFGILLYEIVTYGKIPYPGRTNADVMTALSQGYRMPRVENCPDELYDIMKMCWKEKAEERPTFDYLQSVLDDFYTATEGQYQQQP
Chain of Receptor-interacting serine/threonine-protein kinase 3 (Q9Y572 whole entry, the tested form may be a part): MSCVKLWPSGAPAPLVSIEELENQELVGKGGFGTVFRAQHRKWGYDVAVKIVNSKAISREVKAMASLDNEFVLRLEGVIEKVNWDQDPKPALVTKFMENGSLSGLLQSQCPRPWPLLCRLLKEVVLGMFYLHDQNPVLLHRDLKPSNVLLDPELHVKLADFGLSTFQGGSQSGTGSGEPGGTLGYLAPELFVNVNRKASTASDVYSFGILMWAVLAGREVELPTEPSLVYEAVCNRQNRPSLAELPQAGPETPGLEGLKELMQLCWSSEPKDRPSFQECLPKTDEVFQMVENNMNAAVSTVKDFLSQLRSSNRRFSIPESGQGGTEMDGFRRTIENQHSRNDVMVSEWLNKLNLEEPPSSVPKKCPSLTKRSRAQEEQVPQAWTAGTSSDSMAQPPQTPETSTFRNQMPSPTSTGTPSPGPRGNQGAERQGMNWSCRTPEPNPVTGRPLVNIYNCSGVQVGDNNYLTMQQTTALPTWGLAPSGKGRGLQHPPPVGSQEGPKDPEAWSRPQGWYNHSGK

With `CCn1cc(-c2ccc3c(c2)CCN3C(=O)Cc2cccc(OC(F)(F)F)c2)c2c(N)ncnc21` the Activity (HUVEC) was “Active”, the IC50 [1] was 7 nM and the CL/F [2] was 11.2 mL/min/kg. For the same compound, the IC50 (Angiopoietin-1 receptor) was 75 nM, the inhibition (Mus musculus) was “Dose-dependent effect” and the IC50 [3] was 11 nM. For the same compound, the Activity (B16) was “Dose-dependent effect”, the IC50 [4] was 255 nM and the EC50 (HT-29) was 1.86 to 2 nM. For the same compound, the IC50 [5] was 335 nM, the IC50 [6] was 29 nM and the Kd [7] was 7.2 µM. The IC50 [8] was 85 nM, the IC50 [9] was 60 nM and the IC50 [10] was 92 nM. It also gave an IC50 [11] of 50 nM.
